Key:
[1] = biological target: T1, Caspase-1 (Homo sapiens, UniProt P29466); assay: Inhibition of caspase 1 by fluorometric assay
T1 sequence (P29466 whole entry): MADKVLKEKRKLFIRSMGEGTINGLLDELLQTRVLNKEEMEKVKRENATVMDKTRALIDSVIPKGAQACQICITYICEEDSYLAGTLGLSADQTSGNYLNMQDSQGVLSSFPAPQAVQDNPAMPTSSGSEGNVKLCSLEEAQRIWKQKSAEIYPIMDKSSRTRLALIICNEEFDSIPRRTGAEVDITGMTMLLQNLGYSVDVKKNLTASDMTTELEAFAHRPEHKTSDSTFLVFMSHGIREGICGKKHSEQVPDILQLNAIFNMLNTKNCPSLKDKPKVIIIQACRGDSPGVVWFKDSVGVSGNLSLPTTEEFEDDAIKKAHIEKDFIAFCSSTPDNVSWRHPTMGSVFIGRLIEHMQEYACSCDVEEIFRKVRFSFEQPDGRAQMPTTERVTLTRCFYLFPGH
Method in brief: (§1)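 Recombinant caspases were tested in a standard fluorometric enzyme assay. IC50 is reported as mean ± SD of at least three independent assays.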

[2] = biological target: T2, Caspase-3 (Homo sapiens, UniProt P42574); assay: Inhibition of human caspase 3 by fluorometric assay; method in brief: as §1
T2 sequence (P42574 whole entry): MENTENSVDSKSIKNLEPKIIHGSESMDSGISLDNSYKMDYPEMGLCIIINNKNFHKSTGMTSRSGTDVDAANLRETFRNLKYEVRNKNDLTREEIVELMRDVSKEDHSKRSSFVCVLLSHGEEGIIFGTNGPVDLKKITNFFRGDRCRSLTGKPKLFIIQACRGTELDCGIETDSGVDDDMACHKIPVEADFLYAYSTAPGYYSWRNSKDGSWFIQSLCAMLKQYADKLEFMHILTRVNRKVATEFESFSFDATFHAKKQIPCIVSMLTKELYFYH

[3] = biological target: T3, Caspase-7 (Homo sapiens, UniProt P55210); assay: Inhibition of caspase 7 by fluorometric assay
T3 sequence (P55210 whole entry): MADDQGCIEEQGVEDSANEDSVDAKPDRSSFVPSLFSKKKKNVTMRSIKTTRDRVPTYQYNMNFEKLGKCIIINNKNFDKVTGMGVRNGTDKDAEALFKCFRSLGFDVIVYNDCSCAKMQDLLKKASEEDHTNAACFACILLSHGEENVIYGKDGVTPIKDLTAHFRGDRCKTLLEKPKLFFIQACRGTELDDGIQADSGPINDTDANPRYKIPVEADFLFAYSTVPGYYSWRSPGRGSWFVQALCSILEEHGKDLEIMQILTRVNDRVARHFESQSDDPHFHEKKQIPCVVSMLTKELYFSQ

[4] = biological target: T4, Caspase-6 (Homo sapiens, UniProt P55212); assay: Inhibition of caspase 6 by fluorometric assay; method in brief: as §1
T4 sequence (P55212 whole entry): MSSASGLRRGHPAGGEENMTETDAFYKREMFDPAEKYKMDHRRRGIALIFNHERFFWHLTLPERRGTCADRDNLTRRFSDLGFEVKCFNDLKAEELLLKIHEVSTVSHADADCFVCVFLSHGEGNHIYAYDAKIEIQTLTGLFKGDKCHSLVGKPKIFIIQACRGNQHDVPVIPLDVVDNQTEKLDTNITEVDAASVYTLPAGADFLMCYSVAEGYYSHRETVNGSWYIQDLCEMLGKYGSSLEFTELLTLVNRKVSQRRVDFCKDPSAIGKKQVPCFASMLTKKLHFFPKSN

[5] = biological target: T2, Caspase-3; assay: Inhibition of staurosporine induced activation of caspase 3 activation in human Hela cells assessed as hydrolysis of Z-DEVD-R110 substrate by microplate fluorescence assay; assay type: cell-based
Method in brief: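 HeLa cells were seeded at 1-2×10^4 per well and left to adhere overnight at 37°C in 5% CO2. […] A homogeneous caspase-3/7 kit with cell-permeable Z-DEVD-R110 was then used, reading fluorescence at ex 485/em 535 nm. EC50 was taken from dose-response curves, as mean ± SD of ≥3 independent experiments.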

[6] = biological target: Caspase-8 (Homo sapiens, UniProt Q14790); assay: Inhibition of caspase 8 by fluorometric assay; method in brief: as §1
Chain of Caspase-8 (Q14790 217-374 limits assumed): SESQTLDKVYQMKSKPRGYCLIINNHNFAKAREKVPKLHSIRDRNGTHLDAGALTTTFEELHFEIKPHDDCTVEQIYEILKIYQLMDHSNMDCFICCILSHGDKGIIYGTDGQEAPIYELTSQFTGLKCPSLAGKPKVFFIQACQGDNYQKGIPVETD
Chain of Caspase-8 (Q14790 385-479 limits assumed): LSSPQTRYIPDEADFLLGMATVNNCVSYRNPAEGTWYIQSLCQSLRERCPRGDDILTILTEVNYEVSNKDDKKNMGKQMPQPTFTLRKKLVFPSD

Row | SMILES | IC50 [1] [µM] | IC50 [2] [µM] | IC50 [3] [µM] | IC50 [4] [µM] | EC50 [5] [µM] | IC50 [6] [µM]
1 | O=C1C(=O)N(Cc2ccc(OCCOCCOCCF)cc2)c2ccc(S(=O)(=O)N3CCC[C@H]3COc3ccccc3)cc21 | > 50 | 0.0137 | 0.0176 | 7.67 | 1.3 | > 50
2 | O=C1C(=O)N(Cc2cn(CCF)nn2)c2ccc(S(=O)(=O)N3CCC[C@H]3COc3cccnc3)cc21 | > 20 | 0.0045 | – | 13.4 | 0.35 | > 50
3 | O=C1C(=O)N(Cc2ccc(OCCF)cc2)c2ccc(S(=O)(=O)N3CC[C@H]3COc3ccc(F)cc3F)cc21 | > 50 | 0.012 | 0.0154 | 3.48 | 1.39 | > 50
4 | COc1ccc(CN2C(=O)C(=C(C#N)C#N)c3cc(S(=O)(=O)N4CC[C@H]4COc4cccnc4)ccc32)cc1 | > 36 | 0.006 | 0.05 | 0.45 | – | > 50
5 | O=C1C(=O)N(Cc2ccc(OCCF)cc2)c2ccc(S(=O)(=O)N3CC[C@H]3COc3cccnc3)cc21 | > 10 | 0.0036 | 0.0176 | 8.7 | 0.38 | > 50
6 | N#CC(C#N)=C1C(=O)N(Cc2ccc(OCCOCCF)cc2)c2ccc(S(=O)(=O)N3CC[C@H]3COc3ccccc3)cc21 | 5.73 | 0.0244 | 0.0683 | 1.01 | – | > 50
7 | N#CC(C#N)=C1C(=O)N(Cc2ccc(OCCF)cc2)c2ccc(S(=O)(=O)N3CC[C@H]3COc3cccnc3)cc21 | 2.9 | 0.0071 | 0.045 | 0.509 | – | > 50
8 | O=C1C(=O)N(Cc2cn(CCF)nn2)c2ccc(S(=O)(=O)N3CC[C@H]3COc3cccnc3)cc21 | > 20 | 0.0056 | 0.0061 | 7.75 | 0.42 | > 50
9 | O=C1Nc2ccc(S(=O)(=O)N3CCC[C@H]3COc3ccccc3)cc2C1=O | – | – | – | – | 11.5 | –
10 | COc1ccc(CN2C(=O)C(=O)c3cc(S(=O)(=O)N4CCC[C@H]4COc4cccnc4)ccc32)cc1 | – | – | – | – | 0.45 | –
11 | O=C1C(=O)N(Cc2ccc(OCCOCCF)cc2)c2ccc(S(=O)(=O)N3CCC[C@H]3COc3ccccc3)cc21 | > 25 | 0.0109 | 0.0119 | > 10 | 1.69 | > 50
12 | N#CC(C#N)=C1C(=O)N(Cc2ccc(OCCF)cc2)c2ccc(S(=O)(=O)N3CCC[C@H]3COc3cccnc3)cc21 | 3.5 | 0.0075 | 0.0265 | 0.77 | – | > 50
13 | CN1C(=O)C(=O)c2cc(S(=O)(=O)N3CC[C@H]3COc3ccccc3)ccc21 | – | – | – | – | 3.25 | –
14 | CN1C(=O)C(=O)c2cc(S(=O)(=O)N3CCC[C@H]3COc3ccccc3)ccc21 | – | – | – | – | 7.67 | –
15 | O=C1C(=O)N(Cc2ccc(OCCF)cc2)c2ccc(S(=O)(=O)N3CCC[C@H]3COc3ccc(F)cc3F)cc21 | > 50 | 0.0152 | 0.0123 | 9.12 | 2.5 | > 50
16 | O=C1C(=O)N(Cc2ccc(OCCOCCF)cc2)c2ccc(S(=O)(=O)N3CC[C@H]3COc3ccccc3)cc21 | > 50 | 0.0279 | 0.0289 | > 10 | 2.15 | > 50
17 | O=C1C(=O)N(Cc2cn(CCF)nn2)c2ccc(S(=O)(=O)N3CC[C@H]3COc3ccc(F)cc3F)cc21 | > 20 | 0.0134 | 0.0153 | 4.7 | 1.06 | > 50
18 | O=C1C(=O)N(Cc2cn(CCF)nn2)c2ccc(S(=O)(=O)N3CC[C@H]3COc3ccccc3)cc21 | > 20 | 0.011 | 0.018 | 6.95 | 0.8 | > 50
